# From PubChem BioAssay
# Compounds with a hit are over-represented: about 2.9% of the library has one in this group of screens.
# S100A4 MyoIIA: inhibitors of S100A4-myosin IIA peptide binding, primary screen, biochemical, fluorescence polarization, TAMRA-MyoIIA peptide. inhibition, % at 10.7 µM. hit rate 0.14% among 360,000. AID 652163, 2013;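 active means mean inhibition of at least 70% across replicates, with every replicate also reaching that level; inconclusive means mean inhibition reaches 70% but some replicates fall short; inactive means mean inhibition below 70%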
# Target sequence (P26447 whole entry, looked up): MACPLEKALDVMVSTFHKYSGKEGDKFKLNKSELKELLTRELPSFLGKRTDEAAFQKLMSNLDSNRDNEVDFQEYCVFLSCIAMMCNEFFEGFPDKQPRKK
#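 Material: S100A4 monomer protein / Buffer or medium: 50 mM HEPES pH 7.2, 10 mM CaCl2, 100 mM KCl / Times: 5 min incubation before reading / Benchmarks: neutral control DMSO, positive control TFP / Reagent: labelled myosin peptide probe, 5 nM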
# SIRT5 inh: SIRT5 desuccinylase inhibitors, primary screen, biochemical, fluorescence imaging, single point, set 5 | AID 652115, 2013 | Purified SirT5, succinyl-peptide AMC, trypsin-coupled fluorescence | inhibition, % at 15 µM | hit rate 1.1% among 330,000; in the data active means inhibition above about 15%; inconclusive means no clear call, values can overlap the other calls
# Target sequence (Q9NXA8 whole entry, looked up): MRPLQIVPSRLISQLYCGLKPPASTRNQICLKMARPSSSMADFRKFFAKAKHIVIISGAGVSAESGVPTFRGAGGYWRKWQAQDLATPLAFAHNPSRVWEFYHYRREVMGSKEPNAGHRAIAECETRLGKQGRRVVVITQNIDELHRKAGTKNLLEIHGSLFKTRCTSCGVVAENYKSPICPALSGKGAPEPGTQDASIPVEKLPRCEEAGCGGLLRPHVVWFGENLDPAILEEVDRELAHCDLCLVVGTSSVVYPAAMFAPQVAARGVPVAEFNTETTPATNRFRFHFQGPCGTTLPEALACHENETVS
# PGC1a acetyl inh: inhibitors of PGC1a acetylation signal, primary screen, cell-based, U2OS, AlphaScreen, inhibitor mode. AlphaScreen anti-acetyl-lysine; with virally co-expressed GCN5 acetyltransferase. inhibition, % at 15.6 µM. hit rate 0.17% among 350,000. AID 651687, 2012;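 active means every replicate shows inhibition of at least 40%; inconclusive means mean inhibition at least 40% but some replicate below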;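 further: 0% = neutral control wells and 100% = positive control wells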
# DENV2 CPE: inhibitors of DENV2 cytopathic effect, primary screen, cell-based, plate reader, single concentration | DENV2-infected cells, cytopathic effect rescue | CPE inhibition, % at 9.99 µM | hit rate 1.7% among 350,000; in the data active means CPE inhibition above about 20%, passing the limit was not always enough; inconclusive means no clear call, values can overlap the other calls; tested in BHK-21 cells;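 further: 0% = median of neutral control wells and 100% = median of positive control wells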
# C2C12 statin: suppressors of statin myotoxicity in C2C12 myotubes, primary screen, cell-based, single point, plate reader | rescue of ATP level, % at 7.49 µM | hit rate 0.78% among 330,000 | C2C12 myotubes + simvastatin, ATP luminescence, 48 h; scaled: DMSO 0, geranylgeraniol control 100;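 active means mean ATP rescue above about 67%, or every replicate alone reaching that limit, limit read from the data, passing the limit was not always enough; inconclusive means no clear call, values can overlap the other calls; inactive means mean under the limit and some replicate under it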;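 further: myotubes were challenged with 10 µM simvastatin during compound exposure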
# An asterisk follows results filed as active; ? = inconclusive; . = no result given.
SMILES,S100A4 MyoIIA,SIRT5 inh,PGC1a acetyl inh,DENV2 CPE,C2C12 statin
COc1cccc(CN2CC3(C2)CN(C(=O)C2CC2)[C@@H](CO)c2[nH]c4cc(OC)ccc4c23)c1,-6.7,0.7,-9.3,-9.9,.
COC(=O)c1ccc2nc(-c3ccc(C)cc3)c(CC(C)(C)C)n2c1,-1.8,15.2*,.,-2.4,.
C/C=C/c1cnc2c(c1)C(=O)N([C@H](C)CO)C[C@@H](C)[C@@H](CN(C)C(=O)Nc1ccccc1F)O2,1.5,-6.8,4.1,30.2*,.
CN(C)CC(=O)N1C[C@@H]2[C@H](c3ccccc31)[C@H](CO)N2Cc1cc(F)ccc1F,-3.6,1.6,7.4,6.4,11.4
COCC(=O)N1CCC2(CC1)CN(C(=O)Nc1ccccc1F)[C@H](CO)c1[nH]c3cc(OC)ccc3c12,4.6,3.2,7.6,25.0*,.
C[C@@H]1CN([C@H](C)CO)C(=O)Cc2cc(NC(=O)Cc3cn(C)c4ccccc34)ccc2O[C@@H]1CN(C)Cc1ccc(Cl)c(Cl)c1,-1.8,-2.0,-11.1,-3.3,69.0*
CCN(CC(=O)Nc1ccc(NC(C)=O)cc1)C(=O)Cc1c(Cl)cccc1Cl,-1.5,-0.8,.,54.8*,8.4
COc1cccc(N2CC(C(=O)Nc3ccc(F)cc3)CC2=O)c1 (centres undefined),-5.3,0.4,.,27.0*,-3.6
O=C(NC(=S)NCCN1CCOCC1)c1ccc(Cl)cc1Cl,.,.,0.2,.,89.2*
COc1ccc(/C(O)=C2/C(=O)C(=O)N(CCN(C)C)C2c2ccccn2)cc1OC (centres undefined),.,.,3.1,.,117.7*
CCCNC(=O)C[C@@H]1CC[C@H]2[C@H](COc3ccc(NC(=O)COC)cc3C(=O)N2C)O1,.,.,-9.6,-4.3,-2.1
C[C@H](NC(=O)C[C@H]1C=C[C@H](NC(=O)C2CCOCC2)[C@@H](CO)O1)c1ccccc1,10.3,2.9,-1.9,-9.2,-1.5
COc1ccc(CN2CC(C(=O)NCCCN3CCOCC3)CC2=O)cc1 (centres undefined),.,.,6.5,.,98.5*
C/C=C/c1ccc2c(c1)O[C@@H](CN(C)C(=O)NC1CCCCC1)[C@@H](C)CN([C@H](C)CO)S2(=O)=O,-0.3,3.3,-4.8,1.9,43.6
O=C(N[C@H]1C=C[C@@H](CC(=O)N2CCc3ccccc3C2)O[C@@H]1CO)C1CC1,23.2,-8.9,5.8,-3.6,4.3
CCOc1ccc(NC(=O)CSc2ccc3nnc(-c4cccnc4)n3n2)cc1,-0.1,-0.9,.,8.7,.
CN1C(=O)c2cc(NC(=O)Cc3ccccc3)ccc2OC[C@H]2O[C@@H](CC(=O)NC3CCC3)CC[C@@H]21,0.6,-4.3,-5.2,-0.7,7.0
CCCC#Cc1cnc2c(c1)C(=O)N([C@@H](C)CO)C[C@H](C)[C@H](CN(C)C(=O)Nc1c(C)noc1C)O2,-0.8,0.3,3.6,-3.8,9.7
O=S(=O)(c1ccc2ccccc2c1)N1CCOCC1,2.4,99.4*,.,?,2.5
C[C@@H]1CN([C@H](C)CO)C(=O)c2cc(-c3cccnc3)cnc2O[C@H]1CN(C)Cc1ccccc1,.,.,-8.6,.,-13.2
Cc1oc(-c2ccc(-c3ccccc3)cc2)nc1CN(C)C1CCOC1 (centres undefined),-2.0,17.6*,-7.4,-4.4,-49.0
CN(C)c1ccc2c(c1)[C@H]1C[C@@H](CC(=O)NCc3ccc(Oc4ccccc4)cc3)O[C@H](CO)[C@H]1O2,-6.8,-0.5,-0.6,82.5*,.
CC(=O)Nc1ccc(NC(=O)CSc2nnc(NC(=O)c3ccccc3F)s2)cc1,-17.7,6.2,2.8,30.3*,-5.1
Cc1cccc(N(CC(=O)NC(C)(C)C)C(=O)CNC(=O)c2cccs2)c1C,0.4,2.1,-2.8,43.5*,3.5
O=S(=O)(c1ccc(F)cc1)N1CC[C@H]2[C@H](CO)Nc3ccc(-c4ccccc4F)cc3[C@H]21,-3.9,4.7,-17.9,42.8*,5.9
O=[N+]([O-])c1ccc(C2=Nc3cc(Cl)ccc3OC2)cc1,-3.3,6.8,-10.7,-1.6,.
CC(C)CC#Cc1ccc2c(c1)O[C@H](CN(C)Cc1ccccc1)[C@@H](C)CN([C@H](C)CO)S2(=O)=O,.,.,52.0*,.,.
